# Measurements taken from paper PMC7704867 (Biochimica et biophysica acta. Biomembranes, 2020).
# Ends that are not written are not given here. Peptide text beside a SMILES is read from it. * marks the point of attachment. DOTA = O=C(O)CN1CCN(CC(=O)O)CCN(CC(=O)*)CCN(CC(=O)O)CC1
# B1: Ac-SW-S/E (peptide)
# peptide: Ac-CFLHFGKTGESGPLQ
# B2: Ac-SW-F/A (peptide)
# peptide: Ac-CFLHAGKTGSSGPLQ
# B3: Ac-LW, CEACAM1 long form 15 amino acid peptide (peptide)
# peptide: Ac-CFLHFGKTGRASDQR
# B4: Ac-SW-TS/EE (peptide)
# peptide: Ac-CFLHFGKEGESGPLQ
# B5: Y-DOTA-SW (peptide)
# peptide: {DOTA}-GFLHFGKTGSSGPLQ
# modifications: also: N-terminal DOTA chelated with Y3+
# B6: Ac-SW, CEACAM1 short form 15 amino acid peptide (peptide)
# peptide: Ac-CFLHFGKTGSSGPLQ
# B7: Ac-SW-T/E (peptide)
# peptide: Ac-CFLHFGKEGSSGPLQ
# Target: Ac-^15N-F454G458G461-SW
# Test: NMR titration
# Conditions: not given
row,Kd,Molecule
1,0.46 mM,S100A10-AnxA2Nter fusion protein [S100A10(1–92)-ENLYFQGD linker-AnxA2 peptide (1–13)]

# System: AnxA2
# Test: not given
# Assay type: binding, human
# Conditions: 60 μM peptide, up to molar ratio 1:1, 1H-15N HSQC, 25°C, pH 5.5
# Outline: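 Recombinant human AnxA2 (C-terminal thrombin site and His tag, expressed in E. coli C41(DE3)) titrated up to 1:1 molar ratio into uniformly 15N-labelled 12-residue CEACAM1-SF peptide (Trx-SMT3 fusion grown in M9/15NH4Cl, Ulp1-cleaved, HPLC-purified) at 60 μM. Buffer: 50 mM NaAc-d3, 2 mM DTT, 5% D2O. 1H-15N HSQC at 700 MHz with cryoprobe; chemical shift perturbations monitored.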
row,Molecule,chemical shift perturbation of peptide on titration with AnxA2
1,453-HFGKTGSSGPLQ-464 [^15N-SW-12],no chemical shift perturbation

# Target: S100A10-AnxA2Nter fusion protein [S100A10(1–92)-ENLYFQGD linker-AnxA2 peptide (1–13)]
# Test: NMR titration
# Conditions: not given
row,Kd,Molecule
1,1.58 mM,B1
2,2.1 mM,B2
3,1.22 mM,B3
4,3.53 mM,B4
5,1.07 mM,B5
6,0.88 mM,B6
7,2.33 mM,B7

# Same assay, conditions: scale: peptides per S100A10-AnxA2Nter fusion dimer
row,stoichiometry N,Molecule
1,2,B6

# Target: 15N-S100A10-AnxA2Nter fusion protein (Homo sapiens, UniProt P60903)
# Test: not given
# Assay type: binding
# Conditions: not given
row,Kd,Molecule
1,2.33 ± 0.39 mM,CC(=O)N[C@@H](CS)C(=O)N[C@@H](Cc1ccccc1)C(=O)N[C@@H](CC(C)C)C(=O)N[C@@H](Cc1c[nH]cn1)C(=O)N[C@@H](Cc1ccccc1)C(=O)NCC(=O)N[C@@H](CCCCN)C(=O)N[C@@H](CCC(=O)O)C(=O)NCC(=O)N[C@@H](CO)C(=O)N[C@@H](CO)C(=O)NCC(=O)N1CCC[C@H]1C(=O)N[C@@H](CC(C)C)C(=O)N[C@@H](CCC(N)=O)C(=O)O [Ac-SW-T/E] (Ac-CFLHFGKEGSSGPLQ-OH)
2,3.53 ± 1.2 mM,CC(=O)N[C@@H](CS)C(=O)N[C@@H](Cc1ccccc1)C(=O)N[C@@H](CC(C)C)C(=O)N[C@@H](Cc1c[nH]cn1)C(=O)N[C@@H](Cc1ccccc1)C(=O)NCC(=O)N[C@@H](CCCCN)C(=O)N[C@@H](CCC(=O)O)C(=O)NCC(=O)N[C@@H](CCC(=O)O)C(=O)N[C@@H](CO)C(=O)NCC(=O)N1CCC[C@H]1C(=O)N[C@@H](CC(C)C)C(=O)N[C@@H](CCC(N)=O)C(=O)O [Ac-SW-TS/EE] (Ac-CFLHFGKEGESGPLQ-OH)
3,0.88 ± 0.1 mM,CC(=O)N[C@@H](CS)C(=O)N[C@@H](Cc1ccccc1)C(=O)N[C@@H](CC(C)C)C(=O)N[C@@H](Cc1c[nH]cn1)C(=O)N[C@@H](Cc1ccccc1)C(=O)NCC(=O)N[C@@H](CCCCN)C(=O)N[C@H](C(=O)NCC(=O)N[C@@H](CO)C(=O)N[C@@H](CO)C(=O)NCC(=O)N1CCC[C@H]1C(=O)N[C@@H](CC(C)C)C(=O)N[C@@H](CCC(N)=O)C(=O)O)[C@@H](C)O [Ac-SW] (Ac-CFLHFGKTGSSGPLQ-OH)
4,1.58 ± 0.2 mM,CC(=O)N[C@@H](CS)C(=O)N[C@@H](Cc1ccccc1)C(=O)N[C@@H](CC(C)C)C(=O)N[C@@H](Cc1c[nH]cn1)C(=O)N[C@@H](Cc1ccccc1)C(=O)NCC(=O)N[C@@H](CCCCN)C(=O)N[C@H](C(=O)NCC(=O)N[C@@H](CCC(=O)O)C(=O)N[C@@H](CO)C(=O)NCC(=O)N1CCC[C@H]1C(=O)N[C@@H](CC(C)C)C(=O)N[C@@H](CCC(N)=O)C(=O)O)[C@@H](C)O [Ac-SW-S/E] (Ac-CFLHFGKTGESGPLQ-OH)
5,2.1 ± 0.81 mM,CC(=O)N[C@@H](CS)C(=O)N[C@@H](Cc1ccccc1)C(=O)N[C@@H](CC(C)C)C(=O)N[C@@H](Cc1c[nH]cn1)C(=O)N[C@@H](C)C(=O)NCC(=O)N[C@@H](CCCCN)C(=O)N[C@H](C(=O)NCC(=O)N[C@@H](CO)C(=O)N[C@@H](CO)C(=O)NCC(=O)N1CCC[C@H]1C(=O)N[C@@H](CC(C)C)C(=O)N[C@@H](CCC(N)=O)C(=O)O)[C@@H](C)O [Ac-SW-F/A] (Ac-CFLHAGKTGSSGPLQ-OH)
